Experimental data taken from ChEMBL document CHEMBL1833887, “Synthesis and evaluation of 7-substituted 4-aminoquinoline analogues for antimalarial activity” (J Med Chem, 2011).
≈ marks a conversion by molar mass, not a printed value.

Experiments:
Plasmodium falciparum [1] = test: Ratio of EC50 for chloroquine-resistant Plasmodium falciparum K1 infected in human erythrocytes to EC50 for chloroquine-sensitive Plasmodium falciparum 3D7 infected in human erythrocytes; type: functional
HepG2 = test: Cytotoxicity against human HepG2 cells assessed as intracellular ATP level after 72 hrs by Celltiter-Glo luminescent assay; type: cell-based; details: HepG2, 72 h
Plasmodium falciparum [2] = test: Antimalarial activity against chloroquine-sensitive Plasmodium falciparum 3D7 infected in human erythrocytes assessed as reduction in parasitemia after 72 hrs by spectrophotometry; type: functional, organism-based; details: 3D7, 72 h
[3] = Dissociation constant, pKa of the compound; type: physicochemical
[4] = Ratio of EC50 for human HepG2 cells to EC50 for Plasmodium falciparum K1 infected in human erythrocytes
Plasmodium falciparum [5] = test: Antimalarial activity against chloroquine-resistant Plasmodium falciparum K1 infected in human erythrocytes assessed as reduction in parasitemia after 72 hrs by spectrophotometry; type: functional, organism-based; details: K1, 72 h
[6] = Permeability of the compound at pH 7.4 after 30 mins by PAMPA; type: ADME; details: read-out: permeability
Summary of the method: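 PAMPA at pH 7.4. A 10 mM DMSO stock is diluted into system solution buffer; its UV spectrum serves as reference. Membrane painted with GIT lipid, acceptor chamber holds acceptor solution buffer. Sandwich stirred for 30 min, aqueous boundary layer set to 40. Donor and acceptor UV spectra read at 250–500 nm. Permeability coefficient from the AUCs of reference, donor and acceptor. Single experiment in triplicate.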

[7] = Ratio of EC50 for human HepG2 cells to EC50 for Plasmodium falciparum 3D7 infected in human erythrocytes
[8] = Solubility of the compound at pH 7.4 after 18 hrs by UV spectroscopic analysis; type: physicochemical; details: buffer
Summary of the method: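 Kinetic solubility. A 10 mM stock is diluted 1:100 into PBS pH 7.4 and incubated 18 h at room temperature, then filtered; the filtrate is mixed 1:1 with 1-propanol. UV spectrum (250–500 nm) compared by AUC with a 1-propanol/PBS reference. Single experiment in triplicate.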

Row | Structure (SMILES) | Ratio EC50 (Plasmodium falciparum [1]) | EC50 (HepG2) | EC50 (Plasmodium falciparum [2]) | pKa [3] | Ratio EC50 [4] | EC50 (Plasmodium falciparum [5]) | Papp at 0.5 h [6] | Ratio EC50 [7] | solubility at 18 h [8]
1 | COc1ccc(Oc2ccc3c(NCCCNCc4cccc(OC)c4O)ccnc3c2)cc1 | 91.5 | 5.5 µM | 4 nM | 9.28 | 15 | 375 nM | 317 ×10⁻⁶ cm/s | 1347 | 14.5 µM (≈ 6.66 µg/mL)
2 | COc1ccccc1Oc1ccc2c(NCCCNCc3ccc4c(c3)OCO4)ccnc2c1 | 37.7 | 5.9 µM | 14 nM | 9.28 | 11 | 517 nM | 317 ×10⁻⁶ cm/s | 427 | 14.5 µM (≈ 6.63 µg/mL)
3 | COc1cccc(Oc2ccc3c(NCCCNCc4ccc5c(c4)OCO5)ccnc3c2)c1 | 50 | 14.1 µM | 12 nM | 9.28 | 24 | 600 nM | 317 ×10⁻⁶ cm/s | 1178 | 14.5 µM (≈ 6.63 µg/mL)
4 | COc1ccc(Oc2ccc3c(NCCCNCc4cc(F)ccc4OC)ccnc3c2)cc1 | 12.2 | 7 µM | 54 nM | 9.28 | 11 | 660 nM | 317 ×10⁻⁶ cm/s | 129 | 14.5 µM (≈ 6.69 µg/mL)
5 | Fc1ccc(Oc2ccc3c(NCCCNCc4ccc5c(c4)OCO5)ccnc3c2)cc1 | 44.5 | 16 µM | 15 nM | 9.28 | 24 | 667 nM | 317 ×10⁻⁶ cm/s | 1067 | 14.5 µM (≈ 6.46 µg/mL)
6 | COc1cccc(CNCCCNc2ccnc3cc(Oc4ccc(Cl)cc4)ccc23)c1O | 70.7 | 5.7 µM | 11 nM | 9.28 | 7 | 785 nM | 317 ×10⁻⁶ cm/s | 514 | 14.5 µM (≈ 6.73 µg/mL)
7 | Clc1ccc(Oc2ccc3c(NCCCNCc4ccco4)ccnc3c2)cc1 | 19.8 | 7.8 µM | 40 nM | 9.28 | 10 | 793 nM | 317 ×10⁻⁶ cm/s | 194 | 14.5 µM (≈ 5.91 µg/mL)
8 | COc1ccc(F)cc1CNCCCNc1ccnc2cc(Oc3ccccc3OC)ccc12 | 44 | 6.4 µM | 22 nM | 9.28 | 7 | 960 nM | 317 ×10⁻⁶ cm/s | 293 | 14.5 µM (≈ 6.69 µg/mL)
9 | COc1ccc(Oc2ccc3c(NCCCNCc4ccc5c(c4)OCO5)ccnc3c2)cc1 | 30.9 | 7.9 µM | 46 nM | 9.28 | 6 | 1420 nM | 317 ×10⁻⁶ cm/s | 172 | 14.5 µM (≈ 6.63 µg/mL)
10 | COc1cccc(CNCCCNc2ccnc3cc(Oc4ccccc4)ccc23)c1O | 122 | 6.8 µM | 15 nM | 9.28 | 4 | 1840 nM | 317 ×10⁻⁶ cm/s | 450 | 14.5 µM (≈ 6.23 µg/mL)
11 | COc1cccc(CNCCCNc2ccnc3cc(Oc4cccc(N(C)C)c4)ccc23)c1O | 215.1 | 7.3 µM | 10 nM | 9.28 | 4 | 2040 nM | 317 ×10⁻⁶ cm/s | 765 | 14.5 µM (≈ 6.85 µg/mL)
12 | CC(C)(C)c1ccc(Oc2ccc3c(NCCCNCc4ccc5c(c4)OCO5)ccnc3c2)cc1 | 17.9 | 0.9 µM | 137 nM | 9.28 | 0.4 | 2450 nM | 317 ×10⁻⁶ cm/s | 7 | 14.5 µM (≈ 7.01 µg/mL)
